Published values from different studies.
Protocols differ between the studies behind these lines.
Target: Ribosomal protein S6 kinase beta-1 (RPS6KB1, Homo sapiens, UniProt P23443)

N[C@@H]1CCN(c2nccc(-c3cnn4ncccc34)n2)C1  remaining binding (binding; 1 µM): 100%
COc1cnc(Nc2cccc(S(N)(=O)=O)c2)nc1N1CCN(c2ccccc2)CC1  remaining binding (binding; competition with immobilised ligand; 1 µM): 94%
O=C(c1ccc(Nc2ncc(Cl)c(-c3cc4ccccc4s3)n2)cc1)N1CCC(N2CCCC2)CC1  remaining binding (binding; competition with immobilised ligand; 1 µM): 37%
c1cncc(-c2cccc(Nc3nccc(NC4CCCCC4)n3)c2)c1  remaining binding (binding; competition with immobilised ligand; 10 µM): 64%
CN(c1nccc(-c2cnn3ncccc23)n1)C1CC1  remaining binding (binding; 1 µM): 100%
C[C@@H](c1cccc(C#N)c1)n1cc(Cl)cc(C(N)=O)c1=N  remaining binding (cell-free assay; competition with immobilised ligand; 1 µM): 100%
O=C(NCCCN1CCOCC1)c1ccc(Nc2ncc(Cl)c(-c3ccc(Cl)s3)n2)cc1  remaining binding (binding; competition with immobilised ligand; 1 µM): 38%
CN(C)C(=O)Cn1cc(-c2nc([C@@](C)(c3ccc(-c4cnc(N)nc4)cc3)C3CC3)no2)cn1  remaining binding (cell-free assay; competition with immobilised ligand; 1 µM): 83%
O=C(c1ccc(Nc2nccc(-c3cc4ccccc4s3)n2)cc1)N1CCC(N2CCCC2)CC1  remaining binding (binding; competition with immobilised ligand; 1 µM): 79%
COc1ncc2cc3ccccc3nc2c1C#N  remaining binding (cell-free assay; competition with immobilised ligand; 5 µM): 100%
c1cnn2ncc(-c3ccnc(N4CCC45COC5)n3)c2c1  remaining binding (binding; 1 µM): 66%
O=C(NCC1CCOCC1)c1n[nH]cc1NC(=O)c1c(F)cccc1F  remaining binding (binding; competition with immobilised ligand; 1 µM): 87%
O=C(NS(=O)(=O)c1ccc(NCC2CCOCC2)c([N+](=O)[O-])c1)c1ccc(N2CCN(Cc3ccc(C(F)(F)F)cc3-c3ccc(Cl)cc3)CC2)cc1Oc1cnc2[nH]ccc2c1  remaining binding (cell-free assay; competition with immobilised ligand; 1 µM): 81%
C[C@H]1CCN(c2nccc(-c3cnn4ncccc34)n2)C1  remaining binding (binding; 1 µM): 81%
C[C@H](NC(=O)c1cnc2n1[C@](C)(Cc1ccc(C#N)cc1)C(=O)N2c1cc(Cl)c(F)c(Cl)c1)C(=O)NC1(c2ccccn2)CC1  remaining binding (cell-free assay; competition with immobilised ligand; 1 µM): 100%
Cc1cnn2ncc(-c3ccnc(N(C)C)n3)c2c1  remaining binding (binding; 1 µM): 82%
NS(=O)(=O)c1cc(NC(=O)Cc2ccccc2)ccc1Oc1cccc(Cl)c1  remaining binding (cell-free assay; competition with immobilised ligand; 1 µM): 69%
CCN1CCN(Cc2ccc(C(=O)Nc3ccc(C)c(Oc4ccc5c(c4)CC(=O)N5)c3)cc2C(F)(F)F)CC1  remaining binding (binding; competition with immobilised ligand; 1 µM): 100%
N#CC1(c2ccccn2)CCN(Cc2cc(C(=O)N3CCCC3)c(=O)n3ccccc23)CC1  remaining binding (binding; competition with immobilised ligand; 1 µM): 34%
CN(C)c1nccc(-c2cnn3ncccc23)n1  remaining binding (binding; 1 µM): 100%
